Hits are enriched below; roughly 1.8% of the tested compounds scored in any of these assays.
SUMO Mot1 rescue – SUMOylation pathway inhibition by Mot1-301 growth rescue | S. cerevisiae Mot1-301 growth rescue, ATP luminescence, 38.5C; percent above DMSO median, 100 means doubled | growth rescue, % at 18.8 µM | 1% of 320,000 active | AID 2716;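 active = every valid replicate shows activation above 250% relative to neutral control wells; inactive = the rest, any valid replicate at or below 250%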;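 note: OY570 slx delta 5 strain wells were the positive control but not used for scaling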
Cneo AK release – Cryptococcus neoformans lysis via adenylate kinase release; lysis activity, % at 15 µM; AID 651654; 0.2% of 360,000 active; C. neoformans lysis, adenylate kinase release luminescence, 4 h; normalised: neutral wells 0, clomiphene wells 100;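 active = mean lysis activity across replicates of at least 80%, whatever share of replicates individually reach that level; inactive = mean lysis activity below 80%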
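Schedule: static 4 h at 37 °C with compound, 1 h detection; system: C. neoformans cells; benchmarks: Clomiphene as positive control; buffer or medium: fresh YPD medium; measure: luminescence rise reflecting yeast cell lysis; measured by: luminescent adenylate kinase detection reagent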
Statin myotox sup – suppressors of simvastatin-induced myotoxicity in C2C12 myotubes | AID 602340 | ATP luminescence, 48 h; scaled: DMSO 0, geranylgeraniol control 100 | 0.78% of 330,000 active | rescue of ATP level, % at 7.49 µM;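 active = mean ATP rescue above about 67%, or every replicate alone reaching that limit, limit read from the data, passing the limit was not always enough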;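 note: myotubes were challenged with 10 µM simvastatin during compound exposure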
Efflux pump inh – antifungal efflux pump inhibition, Nile Red retention. inhibition, % at 10 µM. S. cerevisiae Candida pump triplex. 0.44% of 330,000 active;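 active = plate passing quality check with inhibition over a set limit, or well fluorescence over plate mean plus 4 SD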;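 note: Nile Red retained in pooled yeast measured as flow cytometry median fluorescence; 0% = buffer negative control and 100% = Enniatin B positive control; higher means more Nile Red kept so more efflux inhibition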
Cmpd fluor yeast – counter-screen for efflux pump inhibitors: compound fluorescence; S. cerevisiae AD/pABC3, flow cytometry; 4% of 1,700 active; AID 588517; shares compounds with Efflux pump inh; fluorescence ratio to DMSO, % at 10 µM;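 active = fluorescence ratio to DMSO above its plate's cutoff, the plate mean ratio plus 5 SD, cut at about 210% in these data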;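 note: unstained yeast with no Nile Red so the signal is compound autofluorescence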
Mdr1 pump inh – Candida Mdr1 efflux pump inhibition; shares compounds with Efflux pump inh; S. cerevisiae AD/CaMDR1, Nile Red efflux, flow cytometry; inhibition, % at 10 µM; 1% of 1,700 active; AID 588518; in the data active = inhibition above about 26%;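 note: 0% = DMSO vehicle and 100% = reference inhibitor; higher means more Nile Red retained so more efflux inhibition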
Cdr2 pump inh – inhibitors of Candida albicans Cdr2 efflux pump; 4% of 1,700 active; shares compounds with Efflux pump inh; Nile Red retention ratio vs DMSO, % at 10 µM; S. cerevisiae AD/CaCDR2, Nile Red retention, flow cytometry; in the data active = Nile Red retention ratio vs DMSO above about 190%;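 note: higher ratio means more blocking of Cdr2 efflux of the dye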
Cdr1 pump inh – Candida Cdr1 efflux pump inhibition; 1% of 1,700 active; inhibition, % at 10 µM; shares compounds with Efflux pump inh; S. cerevisiae AD/CaCDR1, Nile Red efflux, flow cytometry; AID 588522;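 active = inhibition above the screen-wide mean plus twice its standard deviation, cut at about 32% in these data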
* hit, by the source's call.

Screening COc1cccc(C(=O)O/N=C(\N)c2ccccn2)c1OC returned SUMO Mot1 rescue -10.2, Cneo AK release -3.9, Statin myotox sup 3.4 and Efflux pump inh 0.1.
`Cc1cc2c(c(=O)n1CCN(C)C)C(c1ccc(Br)cc1)C(C#N)=C(N)O2` (centres undefined) gave SUMO Mot1 rescue 5.8, Cneo AK release -1.1, Statin myotox sup -11.2 and Efflux pump inh -0.1.
`COC(=O)CC1=C(C(=O)OC)C(c2ccc3c(c2Cl)OCO3)C(C#N)=C(N)O1` (centres undefined) gave SUMO Mot1 rescue -7.7, Cneo AK release 2.7, Statin myotox sup -3.2 and Efflux pump inh 0.2.
Cc1ccc(CNC(=O)c2cc(-c3ccccc3)nn2CC2CC(c3cccnc3)=NO2)cc1 (centres undefined) was read as SUMO Mot1 rescue 8.4, Cneo AK release -1.5, Statin myotox sup 9.8, Efflux pump inh 0.8*, Cmpd fluor yeast 101.8, Mdr1 pump inh -0.4, Cdr2 pump inh 105.7 and Cdr1 pump inh 0.0.
For COc1ccc(-c2cc(C(=O)NCCN3CCOCC3)c3ccccc3n2)cc1 the results were SUMO Mot1 rescue 8.6, Cneo AK release -0.6, Statin myotox sup 4.8, Efflux pump inh -0.1, Cmpd fluor yeast 107.9, Mdr1 pump inh -0.2, Cdr2 pump inh 106.0 and Cdr1 pump inh 0.0.
`COc1ccc(/C=C2\SC(c3ccc(C)cc3)=NC2=O)cc1OC` gave SUMO Mot1 rescue 2.6, Cneo AK release 0.3, Statin myotox sup 25.9, Efflux pump inh 0.8*, Cmpd fluor yeast 109.5, Mdr1 pump inh 0.1, Cdr2 pump inh 91.4 and Cdr1 pump inh -0.1.
`CC(C)(C)C(=O)O/N=C(\N)c1ccc([N+](=O)[O-])s1` gave SUMO Mot1 rescue 3.4 and Efflux pump inh 0.0.
For CC(=O)Nc1ccc(C(=O)OCC(=O)c2ccc(F)cc2)cc1 the results were SUMO Mot1 rescue -3.6, Efflux pump inh 32.0*, Cmpd fluor yeast 97.0, Mdr1 pump inh -0.1, Cdr2 pump inh 105.7 and Cdr1 pump inh -0.1.
CCSc1cc(N2CCCC2)nc(-c2ccc(F)cc2)n1 was read as SUMO Mot1 rescue 6.0, Cneo AK release 2.6, Statin myotox sup -10.0, Efflux pump inh -0.1, Cmpd fluor yeast 90.8, Mdr1 pump inh -0.2, Cdr2 pump inh 86.9 and Cdr1 pump inh -0.1.
`COc1ccc(NC(=O)CS(=O)(=O)c2cn(CC(=O)N(C(C)C)C(C)C)c3ccccc23)c(OC)c1` gave SUMO Mot1 rescue 1.4, Cneo AK release -0.3 and Efflux pump inh 0.5.
For COc1ccc2nc(C)cc(Sc3nc4ccccc4s3)c2c1 the results were SUMO Mot1 rescue 43.8, Cneo AK release -1.2, Statin myotox sup -9.1, Efflux pump inh 1.0*, Cmpd fluor yeast 88.8, Mdr1 pump inh -0.1, Cdr2 pump inh 98.1 and Cdr1 pump inh 0.0.
Screening COc1cc(C(=O)Oc2cc(C)cc(C)c2)cc(OC)c1OC returned SUMO Mot1 rescue 6.8, Cneo AK release 4.5 and Efflux pump inh -0.1.
O=c1[nH]c(C2CCN(S(=O)(=O)c3ccccc3C(F)(F)F)CC2)nc2c1nnn2Cc1ccccc1 was read as SUMO Mot1 rescue -18.9, Cneo AK release 4.7, Statin myotox sup 6.2, Efflux pump inh 3.1*, Cmpd fluor yeast 109.0, Mdr1 pump inh -0.2, Cdr2 pump inh 103.8 and Cdr1 pump inh -0.2.
For Cc1ccccc1OCC(=O)Nc1nnc(C2CCCCC2)s1 the results were SUMO Mot1 rescue 1.6, Cneo AK release 3.8, Efflux pump inh 0.0, Cmpd fluor yeast 101.8, Mdr1 pump inh -0.2, Cdr2 pump inh 99.3 and Cdr1 pump inh -0.1.
For O=C(c1ccccc1)N1CCN(S(=O)(=O)N2CCOCC2)CC1 the results were SUMO Mot1 rescue 3.9, Cneo AK release 2.9, Statin myotox sup 2.2 and Efflux pump inh 0.0.
Cc1nnc(SCc2nc3ccccc3s2)n1-c1ccccc1 was read as SUMO Mot1 rescue -8.6, Cneo AK release -1.8, Statin myotox sup -1.1 and Efflux pump inh 0.1.
For O=C1CC(c2ccsc2)Sc2ccccc2N1 (centres undefined) the results were SUMO Mot1 rescue -4.0, Cneo AK release 0.5, Statin myotox sup -4.1, Efflux pump inh -0.2, Cmpd fluor yeast 88.8, Mdr1 pump inh 0.0, Cdr2 pump inh 100.1 and Cdr1 pump inh 0.0.
Screening COc1cc(OC)c(NS(=O)(=O)c2ccc(Cl)c(C(=O)OC(C)C(=O)N3CCCC3)c2)cc1Cl (centres undefined) returned SUMO Mot1 rescue -13.2, Cneo AK release 0.4, Statin myotox sup 7.3, Efflux pump inh 7.6*, Cmpd fluor yeast 101.4, Mdr1 pump inh -0.2, Cdr2 pump inh 91.4 and Cdr1 pump inh -0.1.
C[C@@H]1CCCCO[C@@H](CN(C)C(=O)NC2CCCCC2)[C@@H](C)CN([C@H](C)CO)C(=O)c2cc(NS(=O)(=O)c3cn(C)cn3)ccc2O1 was read as Cneo AK release 0.1 and Statin myotox sup -40.7.
Screening O=C(CC(Cc1ccccc1)C(=O)O)Nc1ccc(F)cc1 (centres undefined) returned SUMO Mot1 rescue -4.0, Cneo AK release -2.3, Statin myotox sup -13.2 and Efflux pump inh 0.1.
O=C(O)c1cccc(Nc2ncnc3sccc23)c1 was read as SUMO Mot1 rescue -17.5 and Efflux pump inh -0.1.
For CC1=NN(c2ccccc2)C(=O)C1/C=C1\NC(=S)NC1=O (centres undefined) the results were SUMO Mot1 rescue -12.2, Cneo AK release -1.2, Statin myotox sup 6.2 and Efflux pump inh 0.1.
COc1cc(/C=C2\SC(=S)N(NC(=O)c3ccc(O)cc3)C2=O)ccc1O was read as SUMO Mot1 rescue 119.7 and Efflux pump inh 0.5.
Screening COc1ccc(N2C(=O)CC(NNC(=O)c3ccco3)C2=O)cc1 (centres undefined) returned SUMO Mot1 rescue -4.7, Cneo AK release 1.6, Statin myotox sup 8.3, Efflux pump inh 2.1*, Cmpd fluor yeast 104.6, Mdr1 pump inh 0.0, Cdr2 pump inh 110.1 and Cdr1 pump inh -0.1.
Screening Cc1c2cnn(CC(=O)NC3CCCC3)c(=O)c2c(C)n1Cc1ccccc1 returned SUMO Mot1 rescue 27.6, Cneo AK release -1.4, Statin myotox sup 44.3 and Efflux pump inh 0.1.
C[C@H](CO)N1C[C@H](C)[C@@H](CN(C)S(=O)(=O)c2cccs2)Oc2c(NC(=O)Nc3ccc4c(c3)OCO4)cccc2C1=O was read as SUMO Mot1 rescue -6.9, Cneo AK release -2.5, Statin myotox sup -16.8, Efflux pump inh -0.2, Cmpd fluor yeast 102.2, Mdr1 pump inh -0.3, Cdr2 pump inh 116.5 and Cdr1 pump inh 0.1.
`Cc1cc(CNC(=O)c2cccc3c2C(=O)c2ccc(-c4ccc(F)cc4OCc4ccccc4)cc2S3(=O)=O)c(C(F)(F)F)o1` gave SUMO Mot1 rescue -3.1, Cneo AK release 1.4, Statin myotox sup -12.5 and Efflux pump inh 0.4.
`CC(C)CC#Cc1ccc2c(c1)O[C@@H](CN(C)C(=O)C1CCCCC1)[C@H](C)CN([C@@H](C)CO)S2(=O)=O` gave Cneo AK release 1.5 and Statin myotox sup -13.9.
Cc1ccc(-n2nc3c(=O)n(CCCC(=O)NCc4ccc(C)o4)nc(C)c3c2C)cc1 was read as SUMO Mot1 rescue 42.7, Cneo AK release 1.5, Statin myotox sup -13.8, Efflux pump inh 0.1, Cmpd fluor yeast 103.1, Mdr1 pump inh -0.3, Cdr2 pump inh 98.5 and Cdr1 pump inh -0.1.
For CC1CC(C)CN(S(=O)(=O)c2cc(C(=O)O)c(Cl)s2)C1 (centres undefined) the results were SUMO Mot1 rescue -6.5, Cneo AK release 1.4, Statin myotox sup 7.8, Efflux pump inh 9.7*, Cmpd fluor yeast 101.4, Mdr1 pump inh -0.4, Cdr2 pump inh 93.5 and Cdr1 pump inh 0.2.
CC1(Oc2ccccc2-c2ccn[nH]2)CCN(Cc2ccc(OC(F)(F)F)cc2)C1 (centres undefined) was read as Cneo AK release 25.4 and Statin myotox sup -3.0.

Screens (PubChem)
